System: MS2 coat protein
Test: apparent Kd, MS2 coat protein; higher = weaker binding; RNA-MaP array; FMN 200 µM where present
Summary of the method: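 On Illumina sequencing-chip clusters, designs were transcribed by stalled E. coli RNA polymerase and titrated with SNAP-549-labelled MS2 coat protein (0.7 or 1.5 nM, doubling to 3 µM), without and then with constant ligand, in 100 mM Tris-HCl pH 7.5, 80 mM KCl, 4 mM MgCl2, BSA, DTT, yeast tRNA and Tween-20. Apparent Kd is the median of filtered per-cluster curve fits to green signal normalised to red-channel RNA signal and control-cluster median Fmax.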

[1] = designed as: ON switch for flavin mononucleotide, no ligand
[2] = ligand present: flavin mononucleotide, designed as: ON switch for flavin mononucleotide
[3] = designed as: OFF switch for flavin mononucleotide, no ligand
[4] = ligand present: flavin mononucleotide, designed as: OFF switch for flavin mononucleotide

Row | Sequence | apparent Kd [1] | apparent Kd [2] | apparent Kd [3] | apparent Kd [4]
1 | GGUACCAUCACAGGAUAUGCUAUCCUUUGGGUAGCAGAAGGGUGAUAACAUGAGGAUCACCCAUGUGGUACCGGGCGUGAGCCC | 1030 nM | 197 nM |  | 
2 | GGUACUCAAAGAGUACUGAGUCGAACAUGAGGAUCACCCAUGUAGGAUAUGCGAGUUUUGAAUUUGCAGAAGGACAUUUUUAGC |  |  | 8.88 nM | 9.59 nM
3 | GGUACUCAAAGAGUACUUGGUCGAACAUGAGGAUCACCCAUGUAGGAUAUGCGAAGCAAGAAGUAGCAGAAGGGCGUGUGCAGC |  |  | 12.8 nM | 11.6 nM
4 | GGUAGAGAGCAGGAUAUCUUGGGUAAGUAUUGUAGAGAAGGGCUCACAUGAGGAUCACCCAUGUGGUCCAAGAU |  |  | 13.9 nM | 29.8 nM
5 | GGUAUGCAGCAGGAUAUCCAUCCGCGGUAUGGUGGAGAAGGGCUGACAUGAGGAUCACCCAUGUGCGUCCUAGG |  |  | 32.8 nM | 87.6 nM
6 | GGUCCAACAUGAGGAUAUAGCACCUUAUUGGUGCUAGAAGGCGUGUCGGUAGACAUGAGGAUCACCCAUGUAUUACAAUGGACC | 140 nM | 27 nM |  | 
7 | GGUCCAUCAUGAGGAUAUGGCACCUUAUUGGUGCCAGAAGGCAUGUCUAUAGACAUGAGGAUCACCCAUGUAAUAAAUUGGACC | 790 nM | 46.4 nM |  | 
8 | GGUCCAUCAUGAGGAUAUGGCACCUUAUUGGUGCCAGAAGGCAUGUCUCUUGACAUGAGGAUCACCCAUGUAAUAAAUUGGACC | 915 nM | 125 nM |  | 
9 | GGUCCAUCUGUUAGGAUAUGCUUUGGGCUUCCGCAGUAGAAGGAACAUGAGGAUCACCCAUGUCCGAUGCCGUA |  |  | 20.4 nM | 25.4 nM
10 | GGUCGGCGAGGAUAUACAUGAGGAUCACCCAUGUGAUAGAUUGCACGCGUACGUGUAUGUAGAAGGCGCUGACG |  |  | 21.8 nM | 200 nM
11 | GGUCGUAAGGAGAAGGGCUACUGGUUGAAACCUGCGGCCUCUGGAACAUGAGGAUCACCCAUGUAGCAGGAUAUCCUUGCGUGA |  |  | 188 nM | 45.3 nM
12 | GGUCGUCACAUAUACAUGAGGAUCACCCAUGUCAAAAGACAUGAGGAUAUGGAUAAUAAUAUAAACCAGAAGGCAUGGACGACC | 961 nM | 59.6 nM |  | 
13 | GGUCGUCACAUUAACAUGAGGAUCACCCAUGUCUCUAGACAUGAGGAUAUGGAUCCUAAUUGGAUCCAGAAGGCAUGGACGACC | 1490 nM | 142 nM |  | 
14 | GGUCUGAUAUGAGGAUAUGCUCAGGAUAACUGAGCAGAAGGCAUGUGAAAACAUGAGGAUCACCCAUGUGAUCAAUACAGACCA | 141 nM | 23.9 nM |  | 
15 | GGUGCACGCACAGGAUAUCCGGCGGAGCUCGUCGGAGAAGGGUGACAUGAGGAUCACCCAUGUACGUGCAACUCGGUUUGAGAG | 22.4 nM | 48.9 nM |  | 
16 | GGUGCCAUGUAGAAGGCAGAUCCGAUUCAGAUCUGAGGAUAUACAUGAGGAUCACCCAUGUAAAGGCACCGCACGAGAGUGCAA |  |  | 8.12 nM | 9.11 nM
17 | GGUGCCAUGUAGAAGGCAGAUCUGAUUCAGAUCUGAGGAUAUACAUGAGGAUCACCCAUGUGAAGGCACCGCACGAGAGUGCAA |  |  | 8.21 nM | 24 nM
18 | GGUGCGUUUGUGAGGAUAUGCUGGUCCUUGGAUCUGCAGAAGGCACAUGAGGAUCACCCAUGUGGUGUCGUACC |  |  | 293 nM | 36.5 nM
19 | GGUGGACAUGAGGAUCACCCAUGUGAGGAUAUCGGCUGGCUACUCGCUGACGGCUGCUCGAGAAGGCGCAUUGU |  |  | 46.3 nM | 95.6 nM
20 | GGUGGGAAGUAAGGAUAUCGGCCAUAGUUAGGGCGAGAAGGUACAUGAGGAUCACCCAUGUCGUCGCUAGGGACGGGUCCGGCC |  |  | 6.54 nM | 6.96 nM
21 | GGUGUGAGGCAGGAUAUGCUAUAUGUUCGUAAUGCAGAAGGGUCUACAUGAGGAUCACCCAUGUGUGCGGUUGA |  |  | 172 nM | 413 nM
22 | GGUGUGGCAUGAGGAUAUGGUCAGCUUUGCUGACCAGAAGGCAUGUCAAUAGACAUGAGGAUCACCCAUGUAGUUAACACACCA | 557 nM | 42.4 nM |  | 
23 | GGUUGACAAAGUCAACCUAAACGAACAUGAGGAUCACCCAUGUAGGAUAUGCUACUCAAAGAGUAGCAGAAGGACAUGUGCCUU |  |  | 37.6 nM | 273 nM
